Test results reported in ChEMBL document CHEMBL1133351, “Synthesis and evaluation of vitamin D-based cationic lipids for gene delivery in vitro” (2000).

Experiments:
HeLa = assay: Transfection activity of compound was tested in human cervical adenocarcinoma (HeLa) cells (Level of luciferase gene expression is expressed as mean of relative light units (RLU) per well); type: functional
Procedure, shortened: (§1)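 Cationic lipid:DOPE (1:1 molar) films hydrated in PBS pH 7.4 (5 mM cationic lipid), bath-sonicated. pCMV-Luc (CMV-driven firefly luciferase) 1 µg in serum-free CHO-S-SFM mixed with 5 nmol lipid in HBSS, 5–10 min RT. Cells 5×10^4/well seeded 24 h prior; 5 h exposure, then FBS; medium replaced at 24 h; lysed 24 h later; luciferase luminescence (10 s), RLU/well, mean of triplicates.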

HEK293 = assay: Transfection activity of compound was tested in human embryonic kidney (293) cells (Level of luciferase gene expression is expressed as mean of relative light units (RLU) per well); type: functional; procedure, shortened: as §1
[1] = Transfection activity of compound was tested in lewis lung carcinoma (3LL) cells (Level of luciferase gene expression is expressed as mean of relative light units (RLU) per well); type: functional, cell-based; settings: Mus musculus; procedure, shortened: as §1
NIH3T3 = assay: Transfection activity of compound was tested in murine embryonic fibroblast (NIH3T3) cells (Level of luciferase gene expression is expressed as mean of relative light units (RLU) per well); type: functional, Mus musculus; procedure, shortened: as §1

C=C1CC[C@H](OC(=O)NCCN(CCN)CCN)C/C1=C/C=C1\CCC[C@]2(C)[C@@H]([C@H](C)CCCC(C)C)CC[C@@H]12.Cl
RLU/well (HeLa): 1.4e+06 | RLU/well (HEK293): 3.2e+07 | RLU/well [1]: 150000 | RLU/well (NIH3T3): 690000

C=C1CC[C@H](OC(=O)NCCCCN)C/C1=C/C=C1\CCC[C@]2(C)[C@@H]([C@H](C)CCCC(C)C)CC[C@@H]12.Cl
RLU/well (HeLa): 1.7e+06 | RLU/well (HEK293): 4.7e+07 | RLU/well [1]: 820000 | RLU/well (NIH3T3): 7.8e+06

C=C1CC[C@H](OC(=O)NCCN(CCN)CCN)C/C1=C/C=C1\CCC[C@]2(C)[C@@H]([C@H](C)/C=C/[C@H](C)C(C)C)CC[C@@H]12.Cl
RLU/well (HeLa): 540000 | RLU/well (HEK293): 4.8e+07 | RLU/well [1]: 590000 | RLU/well (NIH3T3): 1.9e+06

C=C1CC[C@H](OC(=O)NCCN(C)C)C/C1=C/C=C1\CCC[C@]2(C)[C@@H]([C@H](C)CCCC(C)C)CC[C@@H]12.Cl
RLU/well (HeLa): 290000 | RLU/well (HEK293): 1.1e+06 | RLU/well [1]: 220000 | RLU/well (NIH3T3): 120000

C=C1CC[C@H](OC(=O)NCCN(C)C)C/C1=C/C=C1\CCC[C@]2(C)[C@@H]([C@H](C)/C=C/[C@H](C)C(C)C)CC[C@@H]12.Cl
RLU/well (HeLa): 2.6e+06 | RLU/well (HEK293): 3.9e+06 | RLU/well [1]: 800000 | RLU/well (NIH3T3): 270000

C=C1CC[C@H](OC(=O)NCC[N+](C)(C)C)C/C1=C/C=C1\CCC[C@]2(C)[C@@H]([C@H](C)/C=C/[C@H](C)C(C)C)CC[C@@H]12.[I-]
RLU/well (HeLa): 38000 | RLU/well (HEK293): 1.6e+06 | RLU/well [1]: 4000 | RLU/well (NIH3T3): 180000

C=C1CC[C@H](OC(=O)NCCCCN)C/C1=C/C=C1\CCC[C@]2(C)[C@@H]([C@H](C)/C=C/[C@H](C)C(C)C)CC[C@@H]12.Cl
RLU/well (HeLa): 930000 | RLU/well (HEK293): 6.3e+07 | RLU/well [1]: 610000 | RLU/well (NIH3T3): 2.1e+06

C=C1CC[C@H](OC(=O)NCC[N+](C)(C)C)C/C1=C/C=C1\CCC[C@]2(C)[C@@H]([C@H](C)CCCC(C)C)CC[C@@H]12.[I-]
RLU/well (HeLa): 18000 | RLU/well (HEK293): 560000 | RLU/well [1]: 5300 | RLU/well (NIH3T3): 570000
